Out of some 190,000 compounds screened, about 1,800 (0.95%) were called active.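 The calls were made as follows: active = activation above the screen-wide mean of compound activation plus 3 SD (cut at about 130% in these data); inactive = the rest.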 The full list was thinned out, with actives kept by preference.
Assay: enhancers of STAT3 transcriptional signaling – U3A cells, luciferase, luminescence, MLSCN library, primary screen (AID 871);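 also: 0% = background luminescence of wells with medium and substrate only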
Details: IL-6 STAT3-luciferase reporter, at 5.6 µM, active compounds read high, 100% = signal with IL-6 EC80 alone
How it was run: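 Material: STAT1-lacking human U3A cells, STAT3 luciferase reporter | Benchmarks: IL-6-only wells as 100% reference | Probe or stimulus: IL-6 (33 ng/mL) | Timing: Compound 1 h, then IL-6 6 h at 37 °C | Detection: Luminescence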

SMILES | activation (% of control)
CC(C)C(C)(C#N)NC(=O)CSc1nc2scc(-c3ccccc3)c2c(=O)[nH]1 (stereo not drawn) | 108% (inactive)
COc1ccccc1C(=O)NNC(=O)c1ccc(NC(=O)c2ccccc2)cc1 | 134% (active)
Cc1cc(C2=NNC(=Nc3ccc(S(=O)(=O)N4CCOCC4)cc3)SC2)c(C)n1CC1CCCO1 (stereo not drawn) | 102% (inactive)
CN1C(=O)/C(=N/OC(=O)c2ccccc2Br)c2ccccc21 | 100% (inactive)
CC(C)COP(=O)(c1ccc(N(C)C)cc1)C(Nc1ccccc1)c1cccnc1 (stereo not drawn) | 106% (inactive)
O=C(O)/C(=C/c1cccnc1)NC(=O)c1ccccc1 | 107% (inactive)
CC(C)NC(=O)C(=O)NCCCOC(C)C | 101% (inactive)
O=C(CCn1c(=S)[nH]c2ccccc2c1=O)NCCCN1CCCC1=O | 98.6% (inactive)
O=C(CCC(=O)NNc1nc2ccccc2c2nc(-c3ccccc3)nn12)NCCCN1CCCC1=O | 112% (inactive)
CCCC(=O)Nc1c(O)c2ccccc2[nH]c1=O | 101% (inactive)
C/C(=N\NC(=O)CNc1cccc2ccccc12)c1ccc(Br)s1 | 137% (active)
O=C(C1CCN(C2CCN(Cc3cccc4c3OCO4)CC2)CC1)N1CCOCC1 | 108% (inactive)
O=C(O)c1ccccc1-c1ccccc1C(=O)Nc1nccs1 | 101% (inactive)
CCCc1nnc(SCC(=O)N2C(C)CCCC2C)n1CC (stereo not drawn) | 105% (inactive)
c1ccc2[nH]c(-c3nc4ccccc4[nH]3)nc2c1 | 63.1% (inactive)
COc1cc2c(cc1OC)CN(C(=O)c1ccc(S(=O)(=O)N3CCCCCC3)cc1)CC2 | 92.7% (inactive)
CC(C(=O)O)n1cnc2sc3c(c2c1=O)CCCC3 (stereo not drawn) | 102% (inactive)
CSc1ccccc1C(=O)NCc1ccccc1 | 108% (inactive)
CC1(C)CC(=O)CC2(C1)NCC(c1ccccc1Cl)c1c2[nH]c2ccccc12 (stereo not drawn) | 105% (inactive)
CCC(C(=O)Nc1ccc2c(c1)OCCO2)c1ccccc1 (stereo not drawn) | 93.2% (inactive)
CC(C(=O)N=Nc1c(O)n(C)c2ccc(Br)cc12)n1cnc2ccccc2c1=O (stereo not drawn) | 121% (inactive)

SMILES | activation (% of control)
Fc1ccc(CSc2nnc(-c3cc4c(s3)-c3ccccc3CC4)o2)cc1 | 117% (inactive)
CC(=O)Nc1ccc(NC(=O)COc2ncnc3ccccc23)cc1 | 95.9% (inactive)
COCC(=O)N=Nc1c(O)[nH]c2ccccc12 | 92.2% (inactive)
COc1ccc(OC(C)C(=O)NCCc2nc3ccccc3[nH]2)cc1 (stereo not drawn) | 98.1% (inactive)
NS(=O)(=O)c1ccc(NC(=O)COC(=O)CCc2c[nH]c3ccccc23)cc1 | 108% (inactive)
COc1ccc(Cl)cc1NC(=O)c1oc(C)nc1C | 162% (active)
Cc1noc(/C=C/c2ccco2)c1S(=O)(=O)N1CCC(C(=O)N2CCc3ccccc32)CC1 | 104% (inactive)
CCN(CC)CCN(C(=O)c1ccc(N2C(=O)CCC2=O)cc1)c1nc2cc3c(cc2s1)OCO3 | 107% (inactive)
CCOc1cc(C(=O)N2CCc3cc(OC)c(OC)cc3C2)ccc1OC(F)F | 133% (active)
COC(=O)c1[nH]c2ccccc2c1NS(=O)(=O)c1ccc(OC)cc1OC | 149% (active)
O=C(CSc1ccccc1F)NC1CCS(=O)(=O)C1 (stereo not drawn) | 95.7% (inactive)
COc1ccc(-c2cc(C(=O)NCc3ccco3)no2)cc1OC | 101% (inactive)
CCCCCCCCc1c(O)nc(-n2[nH]c(C)c(CCO)c2=O)[nH]c1=O | 102% (inactive)
COc1ccccc1CC(=O)Nc1ccc([N+](=O)[O-])cc1OC | 99.8% (inactive)
Cc1ccc(NC(=O)c2cc(-c3ccc(C)o3)nc3ccccc23)nc1 | 104% (inactive)
O=C(C1=C(O)C(=O)N(Cc2ccccc2)C1c1ccco1)c1ccco1 (stereo not drawn) | 101% (inactive)
COc1ccccc1C1C2=C(COC2=O)Nc2cc3c(cc21)OCO3 (stereo not drawn) | 144% (active)
CCc1ccccc1NC(=O)CN(C)C(=O)COc1ccc(C)nc1[N+](=O)[O-] | 104% (inactive)
COc1cc(/C=N/Nc2ccc(C)cc2)cc(Br)c1O | 115% (inactive)
Cc1ccc(S(=O)(=O)Nc2nc3ccccc3nc2N2CCc3ccccc3C2)cc1 | 147% (active)
CC(=O)N1N=C(c2ccccc2)OC1c1cccnc1 (stereo not drawn) | 103% (inactive)

SMILES | activation (% of control)
O=C(COC(=O)c1ccccn1)Nc1cccc2ccccc12 | 94.8% (inactive)
CC(=O)c1c(C)[nH]c(C(=O)Nc2cc(S(=O)(=O)N(C)C)ccc2C)c1C | 90.9% (inactive)
CSCCC(NC(=O)c1ccco1)C(=O)OCC(=O)Nc1ncc(Cl)c(C)c1Cl (stereo not drawn) | 145% (active)
Cc1ccc(S(=O)(=O)c2ccc(Cl)cc2)cc1S(=O)(=O)NC(C(=O)O)C(C)C (stereo not drawn) | 102% (inactive)
COc1ccc(/C=N/n2c(C)cc(C)cc2=O)cc1 | 83.5% (inactive)
Cc1ccc(C2=NN(C)c3nc4ccccc4n3C2)cc1 | 170% (active)
Cn1nc(C(F)(F)F)c2cc(C(=O)N3CCOCC3)sc21 | 105% (inactive)
COc1ccc2c(Cl)c(C(=O)NCc3ccco3)sc2c1 | 95.9% (inactive)
COc1ccc(Cl)cc1N(CC(=O)N1CCCCC1)S(C)(=O)=O | 99% (inactive)
O=C(c1ccc2ccccc2n1)N1CCN(c2ccccc2Cl)CC1 | 135% (active)
Cc1cc(O)c(NC(=O)c2ccc(C)c([N+](=O)[O-])c2)cc1C | 134% (active)
CC(C)OCCCNc1ncnc2c1[nH]c1ccc(F)cc12 | 36.3% (inactive)
CC1(C)C=C2[C@H]3CC[C@@H]4[C@@]5(C)CCC(=O)C(C)(C)[C@@H]5CC[C@@]4(C)[C@]3(C)CC[C@@]2(C(=O)O)CC1 | 99.9% (inactive)
Cc1sc2nc(CC(N)=O)[nH]c(=O)c2c1-c1ccccc1 | 96.5% (inactive)
CCOc1ccc(C2c3[nH]c4ccccc4c3CCN2Cc2cn(CC)nc2C)cc1 (stereo not drawn) | 140% (active)
CCOc1cc(NC(=S)NCCCN(C)C)c(OCC)cc1NC(=O)C1CC1 | 99.1% (inactive)
Cc1nc(NC(=O)c2cccc(Cl)c2)sc1-c1csc(Nc2cccc(Cl)c2)n1 | 117% (inactive)
COc1ccccc1-c1nnc(SCC(=O)Nc2ccccc2)o1 | 91.3% (inactive)
O=C(CC1NCCc2ccccc21)Nc1cccc(Cl)c1 (stereo not drawn) | 100% (inactive)
O=C(Nc1ccncc1)c1cc(-c2ccccn2)nc2ccc(Br)cc12 | 111% (inactive)
O=C(NCC1CCCO1)/C(=C/c1ccc(Cl)cc1)NC(=O)c1ccccc1 (stereo not drawn) | 88.2% (inactive)

— PubChem BioAssay AID871 (The Scripps Research Institute Molecular Screening Center, 2007)
